Measurements published in ChEMBL document CHEMBL1144439, “A novel class of in vivo active anticancer agents: achiral seco-amino- and seco-hydroxycyclopropylbenz[e]indolone (seco-CBI) analogues of the duocarmycins and CC-1065” (J Med Chem, 2005).
pIC50: −log10 of the molar value.

Key:
[1] = The concentration required for inhibiting the growth of the murine B16-F0 melanoma cells by 50%; assay type: functional; conditions: Mus musculus, B16F0
Procedure, shortened: (§1)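 MTT growth inhibition in murine lines grown in DMEM with 10% FBS, HEPES, glutamine, pen/strep at 37 °C, 5% CO2. Seeded 80 000 cells/well, continuous drug exposure (DMSO stock diluted in DMEM) for 72 h, quadruplicate wells per concentration. MTT added for 4 h, formazan dissolved in acid 2-propanol, read at 570 nm (reference 630 nm). IC50 extrapolated from averaged absorbance curves.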

L1210 = assay: The concentration required for inhibiting the growth of the murine L1210 leukemia cells by 50%; assay type: functional, cell-based; conditions: Mus musculus; procedure, shortened: as §1
P815 = assay: The concentration required for inhibiting the growth of the murine P815 mastocytoma cells by 50%; assay type: functional, cell-based; conditions: Mus musculus
Procedure, shortened: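 P815 cells grown in DMEM with 10% FBS, HEPES, glutamine and pen/strep, seeded at 80 000 cells/well. Drug in DMSO/DMEM was added to final concentrations from 1.0 × 10^-12 to 1.0 × 10^-4 M, continuous for 72 h at 37 °C, 5% CO2, in quadruplicate. MTT was added for 4 h and solubilised in acid 2-propanol, read at 570/630 nm. IC50 was extrapolated from mean absorbance curves.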

K562 = assay: The concentration required for inhibiting the growth of the human K562 chronic myeloid leukemia cells by 50%; assay type: functional, cell-based
Procedure, shortened: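 Drug exposure was […] in the dark, then cells were washed and plated at 10⁴ cells/well, eight wells per sample, and incubated 4 days. MTT was added for 5 h, formazan dissolved in DMSO and read at 550 nm.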

Compound	pIC50 [1]	pIC50 (L1210)	pIC50 (P815)	pIC50 (K562)
COc1cc2cc(C(=O)Nc3cc(N)c4ccccc4c3CCO)[nH]c2c(OC)c1OC	4.22	4.39	–	–
COC(=O)c1[nH]c2c(O)cc(NC(=O)c3cc4cc(OC)c(OC)c(OC)c4[nH]3)c(CCCl)c2c1C(=O)OC	5.17	5.38	5.27	6.60
COc1ccc(/C=C/C(=O)Nc2cc(N)c3ccccc3c2CCCl)c(OC)n1	7.21	6.74	–	–
COc1ccc2[nH]c(C(=O)Nc3cc(N)c4ccccc4c3CCCl)cc2c1	6.59	6.41	–	–
COc1cc2cc(C(=O)NC3=C(CCCl)CCC(O)=C3)[nH]c2c(OC)c1OC	–	–	–	5.84
COc1cc2cc(C(=O)Nc3cc(N)c4ccccc4c3CCOC(C)=O)[nH]c2c(OC)c1OC	4.27	4.28	–	–
